Measurements from different studies.
Organism: Mycolicibacterium smegmatis
Observed: microbial growth

CCCCCOc1ccc(-c2c[nH]c(N)n2)cc1
MIC (ATCC700084 MC^2155; 48 h): 150 µM

C[C@H]1c2cccc(O)c2C(=O)C2=C(O)[C@]3(O)C(=O)C(C(N)=O)=C(O)[C@@H](N(C)C)[C@@H]3[C@@H](O)[C@@H]21
MIC (resazurin; MC^2155; 24 h): 0.11 µg/mL

Cc1ccc(Nc2nc(-c3cc(C(=O)Nc4cccc(C)n4)no3)cs2)cc1
MIC (MC2155): > 64 µg/mL

CCCOc1ccc(-c2c[nH]c(N)n2)cc1
MIC (ATCC700084 MC^2155; 48 h): 100 µM

CCN[C@@H]1C[C@H](N)[C@@H](O[C@H]2OC(CN)=CC[C@H]2N)[C@H](O)[C@H]1O[C@H]1OC[C@](C)(O)[C@H](NC)[C@H]1O
MIC (broth dilution; 72 h): 2 µg/mL

Cc1ccc(Nc2nc(-c3cc(C(=O)Nc4ccc(O)cc4)no3)cs2)cc1
MIC (MC2155): > 64 µg/mL

CO[C@H]1/C=C/O[C@@]2(C)Oc3c(C)c(O)c4c(O)c(c(/C=N/N5CCN(C)CC5)c(O)c4c3C2=O)NC(=O)/C(C)=C\C=C\[C@H](C)[C@H](O)[C@@H](C)[C@@H](O)[C@@H](C)[C@H](OC(C)=O)[C@@H]1C
MIC (resazurin; MC^2155; 24 h): 0.8 µg/mL

Cc1ccc(Nc2nc(-c3cc(C(=O)Nc4ccsc4)no3)cs2)cc1
MIC (MC2155): > 64 µg/mL

COc1ccc(-c2c[nH]c(N)n2)cc1
MIC (ATCC700084 MC^2155; 48 h): 200 µM

NC[C@@H]1O[C@H](O[C@H]2[C@@H](O)[C@H](O[C@@H]3[C@@H](O)[C@H](N)C[C@H](N)[C@H]3O[C@H]3O[C@H](CO)[C@@H](O)[C@H](O)[C@H]3N)O[C@@H]2CO)[C@H](N)[C@@H](O)[C@@H]1O
MIC (broth dilution; 72 h): 0.5 µg/mL

C[C@H]1COc2c(N3CCN(C)CC3)c(F)cc3c(=O)c(C(=O)O)cn1c23
MIC (resazurin; MC^2155; 24 h): 0.14 µg/mL

Cl.N=C(N)N/N=C/c1ccc(-c2ccc(/C=N/Nc3ccccc3Cl)cc2)cc1
MIC (MC2155): 1.7 µg/mL

CCCCCCCCCCC[C@@H](C[C@@H]1OC(=O)[C@H]1CCCCCC)OC(=O)[C@H](CC(C)C)NC=O
MIC (resazurin; MC^2155): 48 µg/mL

CCOc1ccc(-c2c[nH]c(N)n2)cc1
MIC (ATCC700084 MC^2155; 48 h): 200 µM

CC[C@H]1OC(=O)[C@H](C)[C@@H](O[C@H]2C[C@@](C)(OC)[C@@H](O)[C@H](C)O2)[C@H](C)[C@@H](O[C@@H]2O[C@H](C)C[C@H](N(C)C)[C@H]2O)[C@](C)(OC)C[C@@H](C)C(=O)[C@H](C)[C@@H](O)[C@]1(C)O
MIC (resazurin; MC^2155; 24 h): 0.36 µg/mL

CCOCCOc1ccc(-c2c[nH]c(N)n2)cc1
MIC (ATCC700084 MC^2155; 48 h): > 200 µM
